# RBBP9 inh: human RBBP9 inhibitors, primary screen, biochemical, fluorescence polarization, FP-Rh probe, HTS. Serine hydrolase RBBP9 (Homo sapiens), O75884. recombinant RBBP9. inhibition, % at 7.94 µM. actives 0.2% (n = 220,000). AID 1515, 2009;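 active = inhibition above the campaign mean of all tested compounds plus 3 SD, cut at about 14% in these data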;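 also: plate controls were DMSO wells with RBBP9 for no effect and wells lacking RBBP9 protein for full effect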
#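 System: RBBP9 protein / Buffer or medium: Tris/NaCl buffer pH 8.0 with 0.1% Pluronic / Probe or stimulus: Serine-hydrolase probe FP-Rh, 375 nM pre-mixing / Dosing: 7.94 µM single dose, 0.794% DMSO / Times: enzyme-compound preincubation 30 min, then probe labeling 45 min, 25 °C / Technique: fluorescence polarization (mP), excitation 525 nm, emission 598 nm / Replication: singlicate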
# PRMT1 FP inh: PRMT1 methyltransferase inhibitors, primary screen, biochemical, fluorescence polarization; recombinant PRMT1, activity-based probe fluorescence polarization; inhibition, % at 2.79 µM; actives 1.3% (n = 370,000);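 active = inhibition above about 21% made by adding two undisclosed values, limit read from the data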
# PME-1 inh: PME-1 inhibitors via competitive probe labeling, primary screen, biochemical, fluorescence polarization, FP-Rh probe, HTS; inhibition, % at 5.9 µM; actives 0.53% (n = 320,000); recombinant PME-1; Protein phosphatase methylesterase 1 (Homo sapiens), Q9Y570; AID 2130, 2009;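 active = inhibition above the campaign mean of all compounds plus 3 SD, cut at about 26% in these data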;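 also: competitive labeling of PME-1 active site by serine hydrolase directed probe; 0% = PME-1 with DMSO and 100% = wells lacking PME-1 enzyme; inhibitors block probe labeling so polarization falls and inhibition rises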
# Target sequence (Q9Y570 whole entry, looked up): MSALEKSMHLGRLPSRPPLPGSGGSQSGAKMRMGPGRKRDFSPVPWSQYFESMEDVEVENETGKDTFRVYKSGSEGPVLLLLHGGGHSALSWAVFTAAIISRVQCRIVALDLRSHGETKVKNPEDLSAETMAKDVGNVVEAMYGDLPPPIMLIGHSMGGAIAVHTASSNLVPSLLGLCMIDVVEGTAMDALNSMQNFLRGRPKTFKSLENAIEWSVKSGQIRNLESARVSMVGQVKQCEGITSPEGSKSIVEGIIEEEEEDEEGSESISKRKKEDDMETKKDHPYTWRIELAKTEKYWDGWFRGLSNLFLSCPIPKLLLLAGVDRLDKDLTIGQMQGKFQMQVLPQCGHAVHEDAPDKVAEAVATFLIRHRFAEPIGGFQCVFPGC
# Fam108B counter: mouse Fam108B serine hydrolase inhibitors, primary screen, counter-screen for RBBP9 inhibitor project, biochemical, fluorescence polarization; recombinant Fam108B, FP-Rh probe fluorescence polarization; inhibition, % at 9.51 µM; actives 0.33% (n = 300,000);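 active = inhibition above the screen mean inhibition plus 3 SD, computed separately per campaign, cut at about 18% in these data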;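 also: inhibitors lower polarization as less probe binds the enzyme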
# PAD4 inh: human PAD4 inhibitors, primary screen, biochemical, fluorescence polarization, 1536-well format; recombinant PAD4, RCA probe fluorescence polarization; inhibition, % at 6.36 µM; Protein-arginine deiminase type-4 (Homo sapiens), Q9UM07; actives 0.41% (n = 330,000);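 active = percent inhibition above a cutoff equal to the mean of all tested compounds plus 3 SD, cut at about 15% in these data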;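 also: 0% = PAD4 with RCA probe and DMSO and 100% = probe without PAD4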
# GSTO1 counter: inhibitors of recombinant GSTO1, primary screen, counter-screen for RBBP9 inhibitor project, biochemical, fluorescence polarization. Glutathione S-transferase omega-1 (Homo sapiens), P78417. activity-based probe fluorescence polarization. inhibition, % at 5.96 µM. actives 1.1% (n = 300,000);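 active = inhibition above the campaign mean inhibition plus 3 SD, cut at about 35% in these data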;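 also: 0% = GSTO1-1 with DMSO and 100% = wells lacking GSTO1-1 enzyme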
# The depositor's hits bear a star; x = no result shown. In the library only some 2.3% were active in any assay of this set; here they are far more common.
SMILES,RBBP9 inh,PRMT1 FP inh,PME-1 inh,Fam108B counter,PAD4 inh,GSTO1 counter
Oc1c(Cl)cc(Cl)cc1Sc1cc(Cl)cc(Cl)c1O,-5,x,42*,44*,-3,57*
O=C(NC(c1ccc(-c2ccccc2)cc1)c1cnccn1)C1CCN(CCN2C(=O)c3ccccc3C2=O)CC1 (centres undefined),x,-1,x,x,x,x
Cc1csc(NC(=O)CCC(=O)N(CC(=O)NC2CCCC2)c2ccccc2)n1,x,-2,0,2,6,-3
Cc1ccc2c(c1)c(CC(=O)Nc1ccc(F)cc1)c(C(=O)O)n2C,-7,1,-1,-4,-3,6
CCOC(=O)C1(C)C=C(Nc2ccc(OC)cc2)C(=O)N1c1ccc(OC)cc1 (centres undefined),-4,-4,2,1,-4,1
C=CCN=Cc1sc2ccc(OCC)cc2c1O,-7,24*,0,2,0,3
Cc1nn(-c2ccccc2)c2c1C1(C(=O)N(C)c3ccccc31)C(C#N)=C(N)O2 (centres undefined),3,0,-1,4,1,37*
CCN(CC)c1nc(C)c2c(c1C#N)CC(C)(C)OC2,9,4,2,0,3,-8
CCOc1cc(/C=N/Nc2ncnc(Cl)c2N)ccc1O,-9,5,-4,5,0,9
O=C1C2C3C=CC(CO)(O3)C2C(=O)N1c1ccccc1-c1ccccc1 (centres undefined),33*,x,2,2,0,4
Cc1[nH]nc2c1C(c1ccsc1C)C(C#N)=C(N)O2 (centres undefined),2,-3,-4,-1,-2,11
O=C(NC1CCCCC1)C(c1cccnc1)N(C(=O)CCl)c1cccc(Cl)c1 (centres undefined),-1,1,-3,2,3,96*
O=C(c1ccccc1)c1ccc2nc(-c3ccco3)c(-c3ccco3)nc2c1,3,34*,-6,9,-14,60*
O=C(NNc1c2ccccc2nc2ccccc12)c1ccccc1Cl,x,-7,-8,-6,6,-3
O=C(O)c1ccc(S(=O)(=O)Nc2ccc(O)c(Sc3nc4ccccc4s3)c2)cc1,2,22*,-10,2,3,55*
Cc1c(Cl)sn(-c2ccc(Cl)cc2)c1=O,-3,68*,x,x,x,x
COc1ccc(Cc2nnc(NC(=O)Cc3cccs3)s2)cc1OC,-10,5,2,16,-6,37*
Cc1ccc(SCCC(=O)N2CCCC2)cc1,-5,0,5,-1,-2,6
O=C(CCNc1ccc(Cc2ccncc2)cc1)c1ccc([N+](=O)[O-])cc1,-2,36*,4,2,2,4
Nn1cc(-c2ccccc2)nc1SCC(=O)Nc1ccc(S(N)(=O)=O)cc1,-13,23*,1,-1,-3,-1
O=C(O)c1ccc2c(c1)C1C=CCC1C(c1ccncc1)N2 (centres undefined),-4,-5,-22,6,-12,15
O=C(/C=C/c1ccco1)NC(=S)Nc1ccccc1O,-2,21*,6,8,-3,22
CNS(=O)(=O)c1cc(C(=O)OCC(=O)NC2CCCc3ccccc32)ccc1Cl (centres undefined),-9,1,28*,3,2,3
O=[N+]([O-])c1ccc(/C=N/n2c(CO)nc3ccccc32)s1,-1,-2,7,4,-9,37*
CCc1nc(SCC(=O)Nc2nnc(CC)s2)c2c(C)c(C)sc2n1,-5,-2,0,-4,-2,35*
CCN(CC)S(=O)(=O)c1ccc(-c2nnc(SCC(=O)Nc3nc(C)cs3)o2)cc1,-2,5,-5,-4,0,7
CCOC(=O)N1CCN(C2=C(NS(=O)(=O)c3ccc(Br)cc3)C(=O)c3ccccc3C2=O)CC1,x,1,x,x,x,x
CCC(=O)N1CCc2cc(Br)cc(S(=O)(=O)CCC(=O)NCC3CCCO3)c21 (centres undefined),-7,-1,-1,2,-3,-5
O=C1NN(c2ccc(Cl)c(Cl)c2)C(=O)/C1=C/c1cccc(OC(=O)c2cccs2)c1,0,x,37*,4,-7,24

# Screens (PubChem)
